Source: PubChem
In the library only some 3% were active in any assay of this set; here they are far more common.
UBC13 inh – UBC13 polyubiquitin chain formation inhibitors, primary screen, biochemical, TR-FRET, uHTS | Ubiquitin-conjugating enzyme E2 N (Homo sapiens), P61088 | inhibition, % at 20 µM | 0.47% of 330,000 active | AID 485273, 2010; in the data active = inhibition above about 45%, passing the limit was not always enough
Target sequence (P61088 whole entry, looked up): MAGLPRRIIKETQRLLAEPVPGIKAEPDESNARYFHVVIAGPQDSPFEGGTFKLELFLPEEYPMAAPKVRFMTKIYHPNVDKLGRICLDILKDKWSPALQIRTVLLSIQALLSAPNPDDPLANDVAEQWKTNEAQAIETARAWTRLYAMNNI
beta cell repl – inducers of MIN6 beta-cell proliferation, primary screen, ATP luminescence, uHTS; proliferation, % at 10 µM; MIN6 cells proliferation, ATPlite luminescence, 48 h; cells starved in 0.2% serum; 100% = growth in 10% serum; 0.29% of 330,000 active;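 active = compounds whose signal lies at least 3.5 SD above the mean of all wells on their plate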;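 note: 0% = DMSO-treated cells in low-serum medium and 100% = 10% serum control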
hiPSC survival – enhancers of single-cell hiPSC survival, primary screen, ATPlite luminescence; survival enhancement, % at 20 µM; AID 602274, 2012; 0.044% of 360,000 active; 100% = ROCK inhibitor wells, 0% = DMSO; in the data active = survival enhancement above about 18%;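 note: cells exposed to compounds for 16 hours before the ATP read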
MPTP block – mitochondrial permeability transition pore inhibitors, primary screen, biochemical, isolated mouse mitochondria, absorbance; Ca2+ swelling absorbance, 30 min; inhibition, % at 10 µM; 1.4% of 360,000 active; AID 602449, 2012;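 active = inhibition of 50% or more, scaled per plate between neutral and stimulator controls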;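 note: 0% = DMSO wells given calcium and 100% = 1 mM EGTA wells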
Apaf-1 inh – inhibitors of human Apaf-1 apoptosome, primary screen, biochemical, DEVD-Rh110 fluorescence, uHTS | Apoptotic protease-activating factor 1 (Homo sapiens), O14727 | reconstituted apoptosome caspase-3 activity | inhibition, % at 20 µM | 0.71% of 330,000 active | AID 489030, 2010; active = inhibition of at least 40% at 20 µM;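 note: plate controls were DMSO wells for no effect and DEVD-CHO caspase inhibitor wells for full effect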
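System: reconstituted apoptosome with Apaf-1, cytochrome c, caspase-9, procaspase-3, dATP; Signal: Rh110 fluorescence intensity; Schedule: 30 min compound preincubation, 50 min activation, room temperature; Reagent: cytochrome c trigger plus (Z-DEVD)2-Rh110 caspase-3 substrate.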
Granule exo inh – LAMP-1 surface exposure blockers, TALL-104 cells – cell-based, flow cytometry, MLPCN library, primary screen; 0.66% of 360,000 active; inhibition, % at 10 µM; TALL-104 LAMP-1 surface exposure; cells stimulated with thapsigargin and PMA; AID 651702, 2012;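 active = inhibition above about 55%, limit read from the data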
Active calls of the source: *; i = inactive; . = no result shown.

SMILES	UBC13 inh	beta cell repl	hiPSC survival	MPTP block	Apaf-1 inh	Granule exo inh
O=C(CS)Nc1ccc2ccccc2c1	.	.	1.1	-1.4	.	66.7*
Cc1ccc(/C=C/c2nc3ccccc3c(=O)[nH]2)cc1	7.8	-6.3	-0.7	3.5	-11.2	-0.7
O=C(Nc1ccc(Cl)cc1)OCCN1CCOCC1	.	.	-1.4	0.0	.	10.3
CC[C@]12c3[nH]c4ccc(Cl)cc4c3CCN1C(=O)[C@@H](CC(=O)NCCCN(C)C)C[C@@H]2C(=O)N1CCN(C(=O)c2ccco2)CC1	.	.	4.3	0.6	26.6	-1.7
CCOC(=O)c1c(C)n(-c2ccc(C)cc2)c2c(CC(C)=O)c(Br)c(OC)c(O)c12	-5.5	-0.8	5.1	2.9	-4.8	-3.4
Cc1ccc(C(C(=O)NCc2ccc(F)cc2)N(Cc2ccco2)C(=O)c2snc(C(N)=O)c2N)o1 (configuration not stated)	6.9	4.5	2.7	1.6	11.4	74.1*
COc1ccc([C@@H]2CC(=O)[C@@H]3CN(S(=O)(=O)c4ccc(C)cc4)[C@H](c4cccc(Cl)c4)C[C@@H]3N2S(=O)(=O)c2ccccc2)cc1	.	.	-0.7	1.5	.	1.5
O=C(COc1ccc(Cl)cc1)Nc1ccc(C(=O)NCc2cccnc2)cc1	13.4	-5.7	1.7	27.8	8.6	-3.2
O=C1NC(=S)S/C1=C/c1ccc(OC(=O)c2ccco2)cc1	-11.5	-2.3	-0.3	1.0	9.0	79.4*
C=C1C(=O)OC2C1CCC(C)=C1C(=O)C3OC3(C)C12 (configuration not stated)	.	.	26.6*	-0.8	.	13.2
CCC(CO)Oc1cc(NCc2ccc(F)cc2)c2ncn(C(C)C)c2c1 (configuration not stated)	7.6	-2.3	3.8	0.5	43.5*	-0.5
N#CC1=C(N)NC(=S)C(C(N)=O)C1c1ccc(Cl)cc1Cl (configuration not stated)	3.4	-7.1	-0.1	-1.0	-6.6	99.4*
Cc1cccc(C)c1NC(=O)CN(C)C(=O)c1ccccc1SCC(=O)N1CCCC1	6.9	-0.5	0.5	-2.6	42.0*	-2.5
N#CC(C#N)=C1C=CC=CN1/C(=C\c1ccccc1Cl)C(=O)c1ccccc1	.	.	-1.4	-0.5	.	67.7*
COc1ccc(CN2C[C@@H](CO)O[C@@H](n3cnc4c(NCc5ccncc5)ncnc43)C2)cc1	.	.	-1.9	-0.1	.	6.3
Cc1sc2c3ccsc3ccc2[n+]1C	-4.2	-7.0	0.9	-2.9	-9.0	55.6*
CCC(C)c1ccccc1N1CC(C(=O)NCCc2ccc(OC)c(OC)c2)CC1=O (configuration not stated)	-7.3	-0.1	-0.3	-0.7	2.8	-0.4
COc1ccccc1CNC(=O)COC(=O)c1cc(=O)c2ccccc2o1	2.5	-1.8	-2.5	-0.4	3.0	0.3
CC(C)N=c1cc2n(-c3ccc(Cl)cc3)c3ccccc3nc-2cc1Nc1ccc(Cl)cc1	-74.1	-7.7	-5.2	3.9	68.2*	8.7
CCC(C)(C)NC(=O)c1cc(C(=O)OC)cc([N+](=O)[O-])c1	-11.2	-0.2	0.4	0.6	-2.7	-7.5
NS(=O)(=O)c1ccc(CNC(=O)c2ccc(NS(=O)(=O)c3cccs3)cc2)cc1	7.5	-1.0	0.6	0.6	-1.5	0.4
COc1cc(CNC(C)(C)CO)cc(Br)c1OCc1ccc(Cl)cc1	8.2	-7.0	-2.8	12.9	15.1	21.7
Cc1oc(=O)c(NC(=O)c2ccccc2)cc1C(=O)c1ccccc1	-9.2	-2.9	-3.7	3.4	1.8	74.8*
O=C1/C(=C/C=C/c2ccco2)SC(=S)N1c1ccc(O)cc1	44.6	-4.0	0.9	3.6	12.4	14.3
Cc1nn(C)c(C(=O)NC2C3CC4CC(C3)CC2C4)c1Cl (configuration not stated)	8.1	7.7*	1.0	0.6	-7.8	-0.7
SMILES	UBC13 inh	beta cell repl	hiPSC survival	MPTP block	Apaf-1 inh	Granule exo inh
Cc1cccc(N/N=C/c2ccc(C)s2)c1	-6.5	-2.6	2.5	-0.7	13.4	61.3*
Cc1cc(C)c(S(=O)(=O)NCC23C=CC(O2)C2C(=O)N(c4ccccc4)C(=O)C23)c(C)c1 (configuration not stated)	4.6	2.4	-2.8	0.5	11.4	76.9*
CCc1ccc2nc(N(CCN(C)C)C(=O)/C=C/c3cccs3)sc2c1	25.9	-3.9	0.3	1.0	20.4	67.2*
C=CCOc1c(Cl)cc(CNc2ccc(C)c(Cl)c2)cc1OC	0.5	-5.7	.	.	18.3	.
Cc1nnc(N2C(=O)c3cccc4c([N+](=O)[O-])ccc(c34)C2=O)s1	-31.5	-4.9	0.5	3.0	0.9	85.9*
CCc1nc2ccc(C(=O)Nc3cc(-c4ccccc4)ccc3OC)cn2c1N(CC)Cc1cccc(Br)c1	.	.	-1.4	0.9	.	13.9
O=C(/C=C\c1ccc(-c2ccccc2)o1)c1ccccc1	-5.7	0.0	-0.8	7.8	5.0	86.2*
NC(=O)CC(NC(=O)c1ccccc1)C(=O)O (configuration not stated)	-3.9	0.2	20.5*	-0.6	-7.0	-3.7
C[C@@H](NC(=O)[C@@H]1Cc2ccccc2CN1)C(=O)Nc1ccc2c(c1)OCCO2	-1.0	-3.6	1.7	-1.0	7.2	-1.3
Cc1ccc(-c2ccc(/C=N/NC(N)=S)o2)cc1	-17.4	-4.1	-0.3	4.1	24.6	103.1*
CCN(Cc1ccc(NC(C)=O)cc1)CC1CCCN(CCc2cccc(OC)c2)C1 (configuration not stated)	-3.7	-0.9	-0.8	1.6	-7.5	50.8
c1ccc(NC2=Nc3cccc4cccc2c34)cc1	-2.0	-4.7	-0.4	-1.0	14.8	-0.9
O=C(Nc1ccnn1C1CCN(Cc2ccc(C#CCCO)cc2)CC1)c1cccc(F)c1	-1.8	2.4	-0.5	0.4	9.0	0.2
C[C@H]1CN([C@@H](C)CO)C(=O)CCCn2nncc2CO[C@H]1CN(C)S(=O)(=O)c1ccc2ccccc2c1	.	.	-1.1	-0.3	.	-4.3
CCCN1C(=O)S/C(=C\c2ccc(N3CCOCC3)o2)C1=O	i	-5.5	-2.8	-0.6	-2.5	80.9*
O=[N+]([O-])c1ccccc1-c1ccc(/C=N/n2cnnc2)o1	-25.7	-0.1	-1.3	-2.2	-2.1	-0.3
